Activity calls are given as the source filed them. No cut-off for these calls is given here.
Tests used:
Influenza B virus = experiment: Antiviral activity against Influenza B virus infected in MDCK cells assessed as inhibition of virus-induced cytopathic effect at 0.32 to 100 uM; type: functional, organism-based
Outline: (§1)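 Confluent MDCK monolayers were infected in the presence of the compound at 100, 40, 8, 1.6 and 0.32 μM. Viral cytopathicity was scored once it was complete in untreated infected control cultures.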

Influenza A virus [1] = experiment: Antiviral activity against Influenza A virus H1N1 infected in MDCK cells assessed as inhibition of virus-induced cytopathic effect at 0.32 to 100 uM; type: functional, organism-based; outline: as §1
[2] = system: Human immunodeficiency virus 2; experiment: Antiviral activity against HIV2 ROD infected in human CEM cells assessed as inhibition of virus-induced CEM giant cell formation at 0.32 to 100 uM after 4 days; type: functional, organism-based; settings: ISOLATE ROD, CCRF-CEM
Outline: (§2)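 CEM cells (~3 × 10^5 cells/cm³) exposed to 100 CCID50/ml of virus and seeded into wells holding compound dilutions. Incubated 4 days at 37 °C, then giant cell formation examined microscopically.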

Human alphaherpesvirus 2 = experiment: Antiviral activity against HSV2 G infected in human lung fibroblast assessed as inhibition of virus-induced cytopathic effect at 0.32 to 100 uM; type: functional, organism-based; settings: strain G
Outline: (§3)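 Confluent cell cultures were infected with 100 CCID50 of virus in the presence of test compound at 100, 40, 8, 1.6 and 0.32 μM. Cytopathic effect was scored once it was complete in untreated infected controls.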

Glycine max = experiment: Inhibition of soybean LOX assessed as conversion of sodium linoleate to 13- hydroperoxylinoleic acid at 100 uM
HeLa = experiment: Cytostatic activity against human HeLa cells after 3 days by coulter counter analysis; type: functional, cell-based; settings: 72 h
Outline: (§4)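 300,000–500,000 cells/ml mixed 1:1 with compound dilutions and incubated at 37 °C for 2 days (L1210) or 3 days (CEM, HeLa). Cell number counted with a Coulter counter; HeLa trypsinized before counting.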

CCRF-CEM = experiment: Cytostatic activity against human CEM cells after 3 days by coulter counter analysis; type: functional, cell-based; settings: 72 h; outline: as §4
[3] = system: Mammalian orthoreovirus 1; experiment: Antiviral activity against Reovirus-1 infected in african green monkey Vero cells assessed as inhibition of virus-induced cytopathic effect at 0.32 to 100 uM; type: functional, organism-based; outline: as §3
Coxsackievirus B4 [4] = experiment: Antiviral activity against Coxsackievirus B4 infected in african green monkey Vero cells assessed as inhibition of virus-induced cytopathic effect at 0.32 to 100 uM; type: functional, organism-based; outline: as §3
HCT-116 = experiment: Cytostatic activity against human HCT116 cells after 72 hrs by MTT assay; type: functional, cell-based; settings: HCT-116, 72 h
Outline: (§5)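 Monolayers in DMEM with 10% FBS, 2 mM L-glutamine and penicillin/streptomycin, 37 °C, 5% CO2. Seeded at 1–3 × 10^4 cells/ml, then compound added in tenfold dilutions (10⁻⁸–10⁻⁴ M) for 72 h. MTT read at 570 nm; percent growth taken against time-zero and untreated controls. IC50 by linear regression; quadruplicate, at least two experiments.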

Feline coronavirus = experiment: Antiviral activity against Feline coronavirus infected in feline CRFK cells assessed as inhibition of virus-induced cytopathic effect at 0.32 to 100 uM; type: functional, organism-based; outline: as §3
[5] = system: Human immunodeficiency virus 1; experiment: Antiviral activity against HIV1 3B infected in human CEM cells assessed as inhibition of virus-induced CEM giant cell formation at 0.32 to 100 uM after 4 days; type: functional, organism-based; settings: CCRF-CEM; outline: as §2
Felid alphaherpesvirus 1 = experiment: Antiviral activity against Feline herpesvirus infected in feline CRFK cells assessed as inhibition of virus-induced cytopathic effect at 0.32 to 100 uM; type: functional, organism-based; outline: as §3
Sindbis virus = experiment: Antiviral activity against Sindbis virus infected in african green monkey Vero cells assessed as inhibition of virus-induced cytopathic effect at 0.32 to 100 uM; type: functional, organism-based; outline: as §3
Punta Toro virus = experiment: Antiviral activity against Punta Toro virus infected in african green monkey Vero cells assessed as inhibition of virus-induced cytopathic effect at 0.32 to 100 uM; type: functional, organism-based; outline: as §3
L1210 = experiment: Cytostatic activity against mouse L1210 cells after 2 days by coulter counter analysis; type: functional, cell-based; settings: L1210, 48 h; outline: as §4
[6] = Antioxidant activity assessed as inhibition of AAPH-induced linoleic acid lipid peroxidation by measuring conjugated diene hydroperoxide level; type: functional; set-up: concentration or dose not given beside the values; settings: dose or concentration not given here
Outline: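 Linoleic acid sodium salt (10 μL of 16 mM) in 0.05 M phosphate buffer pH 7.4 at 37 °C. Oxidation started under air with 50 μL of 40 mM AAPH. Conjugated diene hydroperoxide formation followed as absorbance rise at 234 nm; control contains the same DMSO level. At least triplicate.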

Human alphaherpesvirus 1 = experiment: Antiviral activity against HSV1 KOS infected in human lung fibroblast assessed as inhibition of virus-induced cytopathic effect at 0.32 to 100 uM; type: functional, organism-based; outline: as §3
[7] = system: Vesicular stomatitis virus; experiment: Antiviral activity against Vesicular stomatitis virus infected in human cervix carcinoma cells assessed as inhibition of virus-induced cytopathic effect at 0.32 to 100 uM; type: functional, organism-based
Outline: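 Confluent human cervix carcinoma (HeLa) cultures received 100 CCID50 of VSV together with the compound at 100, 40, 8, 1.6 or 0.32 μM. Cytopathicity was read at the point of full CPE in infected, untreated control wells.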

[8] = system: Vesicular stomatitis virus; experiment: Antiviral activity against VSV infected in human lung fibroblast assessed as inhibition of virus-induced cytopathic effect at 0.32 to 100 uM; type: functional, organism-based
Human respirovirus 3 = experiment: Antiviral activity against Parainfluenza virus 3 infected in african green monkey Vero cells assessed as inhibition of virus-induced cytopathic effect at 0.32 to 100 uM; type: functional, organism-based; outline: as §3
Vaccinia virus = experiment: Antiviral activity against Vaccinia virus infected in human lung fibroblast assessed as inhibition of virus-induced cytopathic effect at 0.32 to 100 uM; type: functional, organism-based; settings: Orthopoxvirus vaccinia
NCI-H460 = experiment: Cytostatic activity against human NCI-H460 cells after 72 hrs by MTT assay; type: functional, cell-based; settings: NCI-H460, 72 h; outline: as §5
[9] = system: Radical scavenging activity; experiment: Antioxidant activity assessed as DPPH free radical scavenging activity at 100 uM after 20 mins by spectrophotometric analysis; type: functional
Outline: (§6)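 0.05 mM DPPH in absolute ethanol mixed with an equal volume of compound in DMSO (final 100 μM). Shaken and left 20 or 60 min, then absorbance read at 517 nm and percent activity calculated. Three replicates, averaged.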

[10] = system: Radical scavenging activity; experiment: Antioxidant activity assessed as DPPH free radical scavenging activity at 100 uM after 60 mins by spectrophotometric analysis; type: functional; outline: as §6
MCF7 = experiment: Cytostatic activity against human MCF7 cells after 72 hrs by MTT assay; type: functional, cell-based; settings: MCF7, 72 h; outline: as §5
[11] = system: Respiratory syncytial virus; experiment: Antiviral activity against RSV infected in human cervix carcinoma cells assessed as inhibition of virus-induced cytopathic effect at 0.32 to 100 uM; type: functional, organism-based; outline: as §3
Coxsackievirus B4 [12] = experiment: Antiviral activity against Coxsackievirus B4 infected in human cervix carcinoma cells assessed as inhibition of virus-induced cytopathic effect at 0.32 to 100 uM; type: functional, organism-based; outline: as §3
HaCaT = experiment: Cytostatic activity against human HaCaT cells after 72 hrs by MTT assay; type: ADME, cell-based; outline: as §5
Influenza A virus [13] = experiment: Antiviral activity against Influenza A virus H3N2 infected in MDCK cells assessed as inhibition of virus-induced cytopathic effect at 0.32 to 100 uM; type: functional, organism-based; outline: as §1
[14] = Inhibition of soybean LOX assessed as conversion of sodium linoleate to 13- hydroperoxylinoleic acid; set-up: species or system Glycine max

Structure (SMILES) | inhibition (Influenza B virus) | inhibition (Influenza A virus [1]) | inhibition [2] | inhibition (Human alphaherpesvirus 2) | inhibition (Glycine max) | IC50 (CCRF-CEM) [µM] | inhibition [3] | inhibition (Coxsackievirus B4 [4]) | IC50 (HCT-116) [µM] | inhibition (Feline coronavirus) | inhibition [5] | inhibition (Felid alphaherpesvirus 1) | inhibition (Sindbis virus) | inhibition (Punta Toro virus) | IC50 (L1210) [µM] | inhibition [6] [%] | inhibition (Human alphaherpesvirus 1) | inhibition [7] | inhibition [8] | inhibition (Human respirovirus 3) | other results
CC(C(=O)NNC(=O)NCc1ccccc1)c1cccc(Cc2ccccc2)c1 (stereo not given) | inactive | inactive | inactive | inactive | inactive | 49 | inactive | inactive | 24 | inactive | inactive | inactive | inactive | inactive | 31 | 48 | inactive | inactive | inactive | inactive | IC50 (HeLa): 94 µM; inhibition (Vaccinia virus): inactive; IC50 (NCI-H460): 28 µM; Activity [9]: 3%; Activity [10]: 9%; IC50 (MCF7): 12 µM; inhibition [11]: inactive; inhibition (Coxsackievirus B4 [12]): inactive; IC50 (HaCaT): 25 µM; inhibition (Influenza A virus [13]): inactive
CC(C(=O)NNC(=O)NCCc1ccccc1)c1cccc(Oc2ccccc2)c1 (stereo not given) | inactive | inactive | inactive | inactive | 20% | 71 | inactive | inactive | 18 | inactive | inactive | inactive | inactive | inactive | 53 | 51 | inactive | inactive | inactive | inactive | IC50 (HeLa): 64 µM; inhibition (Vaccinia virus): inactive; IC50 (NCI-H460): 22 µM; Activity [9]: 4%; Activity [10]: 7%; IC50 (MCF7): 19 µM; inhibition [11]: inactive; inhibition (Coxsackievirus B4 [12]): inactive; IC50 (HaCaT): 15 µM; inhibition (Influenza A virus [13]): inactive
CC(C(=O)NNC(=O)NCCc1ccccc1)c1cccc(Cc2ccccc2)c1 (stereo not given) | inactive | inactive | inactive | inactive | 17% | 29 | inactive | inactive | 20 | inactive | inactive | inactive | inactive | inactive | 31 | 71 | inactive | inactive | inactive | inactive | IC50 (HeLa): 58 µM; inhibition (Vaccinia virus): inactive; IC50 (NCI-H460): 22 µM; Activity [9]: 8%; Activity [10]: 15%; IC50 (MCF7): 15 µM; inhibition [11]: inactive; inhibition (Coxsackievirus B4 [12]): inactive; IC50 (HaCaT): 16 µM; inhibition (Influenza A virus [13]): inactive
CC(C(=O)NNC(=O)NC1CCCC1)c1cccc(Oc2ccccc2)c1 (stereo not given) | inactive | inactive | inactive | inactive | inactive | 73 | inactive | inactive | 36 | inactive | inactive | inactive | inactive | inactive | 55 | 21 | inactive | inactive | inactive | inactive | IC50 (HeLa): 39 µM; inhibition (Vaccinia virus): inactive; IC50 (NCI-H460): 33 µM; Activity [9]: 16%; Activity [10]: 19%; IC50 (MCF7): 20 µM; inhibition [11]: inactive; inhibition (Coxsackievirus B4 [12]): inactive; IC50 (HaCaT): 18 µM; inhibition (Influenza A virus [13]): inactive
CC(C(=O)NNC(=O)NCc1ccccc1)c1cccc(Oc2ccccc2)c1 (stereo not given) | inactive | inactive | inactive | inactive | 68% | 72 | inactive | inactive | 27 | inactive | inactive | inactive | inactive | inactive | 63 | 11 | inactive | inactive | inactive | inactive | inhibition (Vaccinia virus): inactive; IC50 (NCI-H460): 19 µM; Activity [9]: 22%; Activity [10]: 24%; IC50 (MCF7): 17 µM; inhibition [11]: inactive; inhibition (Coxsackievirus B4 [12]): inactive; IC50 (HaCaT): 46 µM; IC50 [14]: 75 µM; inhibition (Influenza A virus [13]): inactive
